Biological target: T1, murine ovastacin (Mus musculus, UniProt Q6HA09)
T1 sequence (Q6HA09 86-435 limits assumed): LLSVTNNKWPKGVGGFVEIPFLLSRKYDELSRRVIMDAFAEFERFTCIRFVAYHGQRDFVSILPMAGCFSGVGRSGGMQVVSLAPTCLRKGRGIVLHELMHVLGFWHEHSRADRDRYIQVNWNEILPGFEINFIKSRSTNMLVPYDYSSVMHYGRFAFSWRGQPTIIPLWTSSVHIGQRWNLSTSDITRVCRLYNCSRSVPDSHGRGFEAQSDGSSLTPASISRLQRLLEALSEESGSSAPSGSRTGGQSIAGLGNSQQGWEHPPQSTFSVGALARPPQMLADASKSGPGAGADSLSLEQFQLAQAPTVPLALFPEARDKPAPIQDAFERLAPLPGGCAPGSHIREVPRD
Assay: fluorogenic enzyme activity assay, inhibition of murine ovastacin
Format: biochemical
Procedure, shortened: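 Recombinant mouse ovastacin was activated with human plasmin (30 min, 10:1 molar ratio). Active enzyme was 1 nM, set by titration with murine fetuin-B. Buffer: 150 mM NaCl, 50 mM Tris·HCl pH 7.4, 0.01% Brij-35, at 37 °C; inhibitors were in DMSO. Reactions started with 25 μM Edans/Dabcyl peptide substrate (final DMSO 1.4%). Initial rates were read ≥1000 s, then proteinase K gave full-turnover calibration. Apparent Ki came from the Morrison equation; two independent experiments, in triplicate.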

| SMILES | Ki |
| --- | --- |
| O=C(CCN(Cc1ccc(Cl)cc1F)Cc1ccc(Cl)c(O)c1F)NO [Compound 12] | 0.75 ± 0.04 µM |
| O=C(CCN(Cc1ccc2c(c1)OCO2)Cc1ccc(Cl)cc1F)NO [Compound 14] | 1.96 ± 0.08 µM |
| O=C(CCN(Cc1cccnc1)Cc1ccc2c(c1)OCO2)NO [Compound 15] | 8.12 ± 0.34 µM |
| O=C(CCN(Cc1ccncc1)Cc1ccc2c(c1)OCO2)NO [Compound 17] | 7.58 ± 0.36 µM |

Results, then the compound that gave them:

| Ki | SMILES |
| --- | --- |
| 0.68 ± 0.02 µM | O=C(CCN(Cc1ccc2c(c1)OCO2)Cc1ccc(Cl)c(O)c1F)NO [Compound 13] |
| 8.18 ± 0.29 µM | O=C(CCN(Cc1ccncc1)Cc1ccc(Cl)c(O)c1F)NO [Compound 18] |
